# Data reported in ChEMBL document CHEMBL1136049, “Synthesis of syn- and anti-1-amino-3-[18F]fluoromethyl-cyclobutane-1-carboxylic acid (FMACBC), potential PET ligands for tumor detection” (J Med Chem, 2002).
# Tests used:
# Rattus norvegicus [1] = species: Rattus norvegicus; assay: Radioactivity distribution in kidney of tumor-bearing fischer rat after injection of syn-[18F]-FMACBC after 5 min; assay type: ADME, organism-based; conditions: in vivo
# Procedure, shortened: (§1)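 Male Fischer 344 rats carrying intracranial rat 9L gliosarcoma, made by stereotaxic injection of 4 × 10^4 cells 17–19 days before. Awake restrained rats received ~35 μCi of 18F tracer in 0.3 mL sterile water IV by tail vein and were killed at 5, 60 or 120 min, n = 3–5. Tissues were weighed, gamma-counted, decay-corrected and expressed as % injected dose per gram.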
# Rattus norvegicus [2] = species: Rattus norvegicus; assay: Radioactivity distribution in kidney of tumor-bearing fischer rat after injection of syn-[18F]-FMACBC after 120 min; assay type: ADME, organism-based; conditions: in vivo, 2 h; procedure, shortened: as §1
# Rattus norvegicus [3] = species: Rattus norvegicus; assay: Radioactivity distribution in brain of tumor-bearing fischer rat after injection of anti-[18F]FMACBC after 120 min; assay type: ADME, organism-based; conditions: in vivo, 2 h; procedure, shortened: as §1
# Rattus norvegicus [4] = species: Rattus norvegicus; assay: Radioactivity distribution in bone of normal fischer rat after injection of anti-[18F]FMACBC after 30 min.; assay type: ADME, organism-based, Bone element; conditions: in vivo, 0.5 h
# Procedure, shortened: (§2)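 Male Fischer 344 rats (200–250 g), normal, fed ad libitum, given ~85 μCi of 18F tracer in 0.3 mL sterile water IV through a tail vein catheter. Anesthesia was ketamine:xylazine IM. Groups of four were killed at 5, 30, 60 and 120 min. Tissues were weighed and gamma-counted against dose standards, decay-corrected, and expressed as mean % injected dose per gram.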
# Rattus norvegicus [5] = species: Rattus norvegicus; assay: Radioactivity distribution in lung of tumor-bearing fischer rat after injection of anti-[18F]FMACBC after 60 min; assay type: ADME, organism-based; conditions: in vivo, 1 h
# Procedure, shortened: (§3)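 Male Fischer 344 rats with intracranial 9L gliosarcoma (4 × 10^4 cells stereotaxically implanted; used 17–19 days after implantation). About 35 μCi tracer in 0.3 mL sterile water was given by tail vein to awake, restrained rats. Rats were killed at 5, 60 or 120 min. Tissues, tumor and contralateral brain were weighed and gamma counted, decay-corrected, and expressed as %ID/g; n = 3–5 per time point.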
# Rattus norvegicus [6] = species: Rattus norvegicus; assay: Radioactivity distribution in brain of normal fischer rat after injection of anti-[18F]FMACBC after 60 min.; assay type: ADME, organism-based; conditions: in vivo, 1 h; procedure, shortened: as §2
# Rattus norvegicus [7] = species: Rattus norvegicus; assay: Radioactivity distribution in testis of tumor-bearing fischer rat after injection of anti-[18F]FMACBC after 120 min; assay type: ADME, organism-based; conditions: in vivo, 2 h; procedure, shortened: as §3
# Rattus norvegicus [8] = species: Rattus norvegicus; assay: Radioactivity distribution in tumor of tumor-bearing fischer rat after injection of syn-[18F]-FMACBC after 60 min; assay type: ADME, organism-based; conditions: in vivo, 1 h; procedure, shortened: as §3
# Rattus norvegicus [9] = species: Rattus norvegicus; assay: Radioactivity distribution in blood of normal fischer rat after injection of syn-[18F]-FMACBC after 30 min.; assay type: ADME, organism-based; conditions: in vivo, 0.5 h; procedure, shortened: as §2
# Rattus norvegicus [10] = species: Rattus norvegicus; assay: Radioactivity distribution in pancreas of normal fischer rat after injection of anti-[18F]FMACBC after 5 min.; assay type: ADME, organism-based; conditions: in vivo
# Procedure, shortened: (§4)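 Normal male Fischer 344 rats (200–250 g) were anesthetised with ketamine:xylazine i.m. and given about 85 μCi tracer in 0.3 mL sterile water via a tail vein catheter. Groups of four were killed at 5, 30, 60 and 120 min. Selected tissues were weighed and gamma counted with dose standards, decay-corrected, and expressed as mean %ID/g.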
# Rattus norvegicus [11] = species: Rattus norvegicus; assay: Radioactivity distribution in spleen of normal fischer rat after injection of anti-[18F]FMACBC after 120 min.; assay type: ADME, organism-based; conditions: in vivo, 2 h; procedure, shortened: as §4
# Rattus norvegicus [12] = species: Rattus norvegicus; assay: Radioactivity distribution in heart of normal fischer rat after injection of syn-[18F]-FMACBC after 120 min.; assay type: ADME, organism-based; conditions: in vivo, 2 h; procedure, shortened: as §2
# Rattus norvegicus [13] = species: Rattus norvegicus; assay: Radioactivity distribution in muscle of tumor-bearing fischer rat after injection of anti-[18F]FMACBC after 5 min; assay type: ADME, organism-based, Muscle tissue; conditions: in vivo; procedure, shortened: as §3
# Rattus norvegicus [14] = species: Rattus norvegicus; assay: Radioactivity distribution in muscle of normal fischer rat after injection of syn-[18F]-FMACBC after 5 min.; assay type: ADME, organism-based, Muscle tissue; conditions: in vivo; procedure, shortened: as §4
# Rattus norvegicus [15] = species: Rattus norvegicus; assay: Radioactivity distribution in testis of normal fischer rat after injection of syn-[18F]-FMACBC after 5 min.; assay type: ADME, organism-based; conditions: in vivo; procedure, shortened: as §4
# Rattus norvegicus [16] = species: Rattus norvegicus; assay: Radioactivity distribution in kidney of normal fischer rat after injection of syn-[18F]-FMACBC after 5 min.; assay type: ADME, organism-based; conditions: in vivo; procedure, shortened: as §2
# Rattus norvegicus [17] = species: Rattus norvegicus; assay: Radioactivity distribution in heart of normal fischer rat after injection of syn-[18F]-FMACBC after 60 min.; assay type: ADME, organism-based; conditions: in vivo, 1 h; procedure, shortened: as §2
# Rattus norvegicus [18] = species: Rattus norvegicus; assay: Radioactivity distribution in heart of tumor-bearing fischer rat after injection of anti-[18F]FMACBC after 60 min; assay type: ADME, organism-based; conditions: in vivo, 1 h; procedure, shortened: as §1
# Rattus norvegicus [19] = species: Rattus norvegicus; assay: Radioactivity distribution in brain of tumor-bearing fischer rat after injection of syn-[18F]-FMACBC after 60 min; assay type: ADME, organism-based; conditions: in vivo, 1 h; procedure, shortened: as §1
# Rattus norvegicus [20] = species: Rattus norvegicus; assay: Radioactivity distribution in bone of tumor-bearing fischer rat after injection of syn-[18F]-FMACBC after 120 min; assay type: ADME, organism-based, Bone element; conditions: in vivo, 2 h; procedure, shortened: as §1
# Rattus norvegicus [21] = species: Rattus norvegicus; assay: Radioactivity distribution in liver of normal fischer rat after injection of anti-[18F]FMACBC after 60 min.; assay type: ADME, organism-based; conditions: in vivo, 1 h; procedure, shortened: as §2
# Rattus norvegicus [22] = species: Rattus norvegicus; assay: Radioactivity distribution in blood of normal fischer rat after injection of anti-[18F]FMACBC after 120 min.; assay type: ADME, organism-based; conditions: in vivo, 2 h; procedure, shortened: as §2
# Rattus norvegicus [23] = species: Rattus norvegicus; assay: Radioactivity distribution in spleen of normal fischer rat after injection of syn-[18F]-FMACBC after 60 min.; assay type: ADME, organism-based; conditions: in vivo, 1 h; procedure, shortened: as §4
# Rattus norvegicus [24] = species: Rattus norvegicus; assay: Radioactivity distribution in brain of normal fischer rat after injection of syn-[18F]-FMACBC after 30 min.; assay type: ADME, organism-based; conditions: in vivo, 0.5 h; procedure, shortened: as §2
# Rattus norvegicus [25] = species: Rattus norvegicus; assay: Radioactivity distribution in blood of normal fischer rat after injection of anti-[18F]FMACBC after 30 min.; assay type: ADME, organism-based; conditions: in vivo, 0.5 h; procedure, shortened: as §2
# Rattus norvegicus [26] = species: Rattus norvegicus; assay: Radioactivity distribution in testis of normal fischer rat after injection of syn-[18F]-FMACBC after 120 min.; assay type: ADME, organism-based; conditions: in vivo, 2 h; procedure, shortened: as §4
# Rattus norvegicus [27] = species: Rattus norvegicus; assay: Radioactivity distribution in blood of tumor-bearing fischer rat after injection of anti-[18F]FMACBC after 5 min; assay type: ADME, organism-based; conditions: in vivo; procedure, shortened: as §1
# Rattus norvegicus [28] = species: Rattus norvegicus; assay: Radioactivity distribution in muscle of normal fischer rat after injection of anti-[18F]FMACBC after 60 min.; assay type: ADME, organism-based, Muscle tissue; conditions: in vivo, 1 h; procedure, shortened: as §4
# Rattus norvegicus [29] = species: Rattus norvegicus; assay: Radioactivity distribution in pancreas of normal fischer rat after injection of anti-[18F]FMACBC after 30 min.; assay type: ADME, organism-based; conditions: in vivo, 0.5 h; procedure, shortened: as §4
# Rattus norvegicus [30] = species: Rattus norvegicus; assay: Radioactivity distribution in liver of normal fischer rat after injection of syn-[18F]-FMACBC after 120 min.; assay type: ADME, organism-based; conditions: in vivo, 2 h; procedure, shortened: as §2
# Rattus norvegicus [31] = species: Rattus norvegicus; assay: Radioactivity distribution in muscle of normal fischer rat after injection of syn-[18F]-FMACBC after 30 min.; assay type: ADME, organism-based, Muscle tissue; conditions: in vivo, 0.5 h; procedure, shortened: as §4
# Rattus norvegicus [32] = species: Rattus norvegicus; assay: Radioactivity distribution in testis of normal fischer rat after injection of syn-[18F]-FMACBC after 60 min.; assay type: ADME, organism-based; conditions: in vivo, 1 h; procedure, shortened: as §4
# Rattus norvegicus [33] = species: Rattus norvegicus; assay: Radioactivity distribution in heart of normal fischer rat after injection of anti-[18F]FMACBC after 30 min.; assay type: ADME, organism-based; conditions: in vivo, 0.5 h; procedure, shortened: as §2
# Rattus norvegicus [34] = species: Rattus norvegicus; assay: Radioactivity distribution in blood of tumor-bearing fischer rat after injection of syn-[18F]-FMACBC after 5 min; assay type: ADME, organism-based; conditions: in vivo; procedure, shortened: as §1
# Rattus norvegicus [35] = species: Rattus norvegicus; assay: Radioactivity distribution in lungs of normal fischer rat after injection of syn-[18F]-FMACBC after 30 min.; assay type: ADME, organism-based, Lung; conditions: in vivo, 0.5 h; procedure, shortened: as §4
# Rattus norvegicus [36] = species: Rattus norvegicus; assay: Radioactivity distribution in pancreas of normal fischer rat after injection of syn-[18F]-FMACBC after 120 min.; assay type: ADME, organism-based; conditions: in vivo, 2 h; procedure, shortened: as §4
# Rattus norvegicus [37] = species: Rattus norvegicus; assay: Radioactivity distribution in heart of tumor-bearing fischer rat after injection of syn-[18F]-FMACBC after 60 min; assay type: ADME, organism-based; conditions: in vivo, 1 h; procedure, shortened: as §1
# Rattus norvegicus [38] = species: Rattus norvegicus; assay: Radioactivity distribution in liver of tumor-bearing fischer rat after injection of syn-[18F]-FMACBC after 60 min; assay type: ADME, organism-based; conditions: in vivo, 1 h; procedure, shortened: as §3
# Rattus norvegicus [39] = species: Rattus norvegicus; assay: Radioactivity distribution in liver of normal fischer rat after injection of anti-[18F]FMACBC after 120 min.; assay type: ADME, organism-based; conditions: in vivo, 2 h; procedure, shortened: as §2
# Rattus norvegicus [40] = species: Rattus norvegicus; assay: Radioactivity distribution in testis of tumor-bearing fischer rat after injection of syn-[18F]-FMACBC after 60 min; assay type: ADME, organism-based; conditions: in vivo, 1 h; procedure, shortened: as §3
# Rattus norvegicus [41] = species: Rattus norvegicus; assay: Radioactivity distribution in heart of tumor-bearing fischer rat after injection of syn-[18F]-FMACBC after 5 min; assay type: ADME, organism-based; conditions: in vivo; procedure, shortened: as §1
smiles,measurement,setting,value
N[C@]1(C(=O)O)C[C@@H](CF)C1,ID/g,Rattus norvegicus [1],0.59%
same,ID/g,Rattus norvegicus [2],0.34%
same,ID/g,Rattus norvegicus [3],0.28%
same,ID/g,Rattus norvegicus [4],0.31%
same,ID/g,Rattus norvegicus [5],0.38%
same,ID/g,Rattus norvegicus [6],0.25%
same,ID/g,Rattus norvegicus [7],0.23%
same,ID/g,Rattus norvegicus [8],1.59%
same,ID/g,Rattus norvegicus [9],0.33%
same,ID/g,Rattus norvegicus [10],2.56%
same,ID/g,Rattus norvegicus [11],0.47%
same,ID/g,Rattus norvegicus [12],0.6%
same,ID/g,Rattus norvegicus [13],0.57%
same,ID/g,Rattus norvegicus [14],0.46%
same,ID/g,Rattus norvegicus [15],0.32%
same,ID/g,Rattus norvegicus [16],0.57%
same,ID/g,Rattus norvegicus [17],0.64%
same,ID/g,Rattus norvegicus [18],0.63%
same,ID/g,Rattus norvegicus [19],0.23%
same,ID/g,Rattus norvegicus [20],0.13%
same,ID/g,Rattus norvegicus [21],0.47%
same,ID/g,Rattus norvegicus [22],0.31%
same,ID/g,Rattus norvegicus [23],0.54%
same,ID/g,Rattus norvegicus [24],0.24%
same,ID/g,Rattus norvegicus [25],0.39%
same,ID/g,Rattus norvegicus [26],0.22%
same,ID/g,Rattus norvegicus [27],0.51%
same,ID/g,Rattus norvegicus [28],0.61%
same,ID/g,Rattus norvegicus [29],4.13%
same,ID/g,Rattus norvegicus [30],0.52%
same,ID/g,Rattus norvegicus [31],0.58%
same,ID/g,Rattus norvegicus [32],0.23%
same,ID/g,Rattus norvegicus [33],0.68%
same,ID/g,Rattus norvegicus [34],0.44%
same,ID/g,Rattus norvegicus [35],0.46%
same,ID/g,Rattus norvegicus [36],3.88%
same,ID/g,Rattus norvegicus [37],0.44%
same,ID/g,Rattus norvegicus [38],0.33%
same,ID/g,Rattus norvegicus [39],0.48%
same,ID/g,Rattus norvegicus [40],0.22%
same,ID/g,Rattus norvegicus [41],0.52%
